Data: ChEMBL document CHEMBL1151705, “Novel azalides derived from 16-membered macrolides. Part II: Isolation of the linear 9-formylcarboxylic acid and its sequential macrocyclization with an amino alcohol or an azidoamine” (2008)
Converted amounts (≈) assume the structure as drawn.

What was measured:
Format in all cases: functional
Streptococcus pneumoniae [1] = assay: Antimicrobial activity against Streptococcus pneumoniae 8 expressing inducible ermB after 20 hrs by agar dilution method
Outline: (§1)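 Streptococci, H. influenzae and M. catarrhalis were precultured on blood agar plates. Suspensions of about 10⁶ CFU/ml were inoculated onto sensitivity disk agar supplemented with 5% horse blood and incubated at 37 °C for 20 h. MIC was read as the lowest drug concentration with no visible growth.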

Streptococcus pneumoniae [2] = assay: Antimicrobial activity against Streptococcus pneumoniae 9 expressing mefA after 20 hrs by agar dilution method; outline: as §1
Streptococcus pneumoniae [3] = assay: Antimicrobial activity against Streptococcus pneumoniae 10 expressing mefA after 20 hrs by agar dilution method; outline: as §1
Streptococcus pyogenes [4] = assay: Antimicrobial activity against drug-susceptible Streptococcus pyogenes 1 after 20 hrs by agar dilution method; outline: as §1
Streptococcus pyogenes [5] = assay: Antimicrobial activity against Streptococcus pyogenes 2 constitutively expressing ermB after 20 hrs by agar dilution method; outline: as §1
Streptococcus pyogenes [6] = assay: Antimicrobial activity against Streptococcus pyogenes 3 expressing mefA after 20 hrs by agar dilution method; outline: as §1
Moraxella catarrhalis [7] = assay: Antimicrobial activity against drug-susceptible Moraxella catarrhalis 1 after 20 hrs by agar dilution method; conditions: Moraxella catarrhalis, 20 h; read-out: MIC; outline: as §1
Moraxella catarrhalis [8] = assay: Antimicrobial activity against drug-susceptible Moraxella catarrhalis 2 after 20 hrs by agar dilution method; conditions: Moraxella catarrhalis, 20 h; read-out: MIC; outline: as §1
Haemophilus influenzae [9] = assay: Antimicrobial activity against drug-susceptible Haemophilus influenzae 1 after 20 hrs by agar dilution method; conditions: Haemophilus influenzae, 20 h; read-out: MIC; outline: as §1
Haemophilus influenzae [10] = assay: Antimicrobial activity against drug-susceptible Haemophilus influenzae 2 after 20 hrs by agar dilution method; conditions: Haemophilus influenzae, 20 h; read-out: MIC; outline: as §1
Haemophilus influenzae [11] = assay: Antimicrobial activity against drug-susceptible Haemophilus influenzae 3 after 20 hrs by agar dilution method; conditions: Haemophilus influenzae, 20 h; read-out: MIC; outline: as §1
Haemophilus influenzae [12] = assay: Antimicrobial activity against drug-susceptible Haemophilus influenzae 4 after 20 hrs by agar dilution method; outline: as §1
Staphylococcus aureus [13] = assay: Antimicrobial activity against drug-susceptible Staphylococcus aureus 209P JC-1 after 20 hrs by agar dilution method; conditions: Staphylococcus aureus, 209P, 20 h; read-out: MIC
Outline: (§2)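 Agar dilution MIC. S. aureus seed culture was grown in sensitivity test broth. Cell suspension (about 10⁶ CFU/ml) was inoculated onto sensitivity disk agar with 5% horse blood and incubated at 37 °C for 20 h. MIC was the lowest drug concentration that prevented visible growth.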

Staphylococcus aureus [14] = assay: Antimicrobial activity against drug-susceptible Staphylococcus aureus 2 after 20 hrs by agar dilution method; conditions: Staphylococcus aureus, 20 h; read-out: MIC; outline: as §2
Staphylococcus aureus [15] = assay: Antimicrobial activity against drug-susceptible Staphylococcus aureus 3 after 20 hrs by agar dilution method; conditions: Staphylococcus aureus, 20 h; read-out: MIC; outline: as §2
Staphylococcus aureus [16] = assay: Antimicrobial activity against Staphylococcus aureus 4 constitutively expressing ermA after 20 hrs by agar dilution method; outline: as §2
Staphylococcus aureus [17] = assay: Antimicrobial activity against Staphylococcus aureus 5 expressing inducible ermB after 20 hrs by agar dilution method; conditions: Staphylococcus aureus, 20 h; read-out: MIC; outline: as §2
Streptococcus pneumoniae [18] = assay: Antimicrobial activity against drug-susceptible Streptococcus pneumoniae DP1 Type1 after 20 hrs by agar dilution method; conditions: Streptococcus pneumoniae, 20 h; read-out: MIC; outline: as §1
Streptococcus pneumoniae [19] = assay: Antimicrobial activity against drug-susceptible Streptococcus pneumoniae 2 after 20 hrs by agar dilution method; conditions: Streptococcus pneumoniae, 20 h; read-out: MIC; outline: as §1
Streptococcus pneumoniae [20] = assay: Antimicrobial activity against drug-susceptible Streptococcus pneumoniae 3 after 20 hrs by agar dilution method; conditions: Streptococcus pneumoniae, 20 h; read-out: MIC; outline: as §1
Streptococcus pneumoniae [21] = assay: Antimicrobial activity against Streptococcus pneumoniae 4 constitutively expressing ermB after 20 hrs by agar dilution method; conditions: Streptococcus pneumoniae, 20 h; read-out: MIC; outline: as §1
Streptococcus pneumoniae [22] = assay: Antimicrobial activity against Streptococcus pneumoniae 5 constitutively expressing ermB/mefA after 20 hrs by agar dilution method; conditions: Streptococcus pneumoniae, 20 h; read-out: MIC; outline: as §1
Streptococcus pneumoniae [23] = assay: Antimicrobial activity against Streptococcus pneumoniae 6 constitutively expressing ermB after 20 hrs by agar dilution method; conditions: Streptococcus pneumoniae, 20 h; read-out: MIC; outline: as §1
Streptococcus pneumoniae [24] = assay: Antimicrobial activity against Streptococcus pneumoniae 7 expressing inducible ermB after 20 hrs by agar dilution method; outline: as §1
Staphylococcus aureus [25] = assay: Antimicrobial activity against Staphylococcus aureus 6 expressing inducible ermB after 20 hrs by agar dilution method; outline: as §2
[26] = Streptococcus pneumoniae, 20 h, read-out: MIC
[27] = Streptococcus pyogenes, 20 h, read-out: MIC
[28] = Haemophilus influenzae, 20 h, read-out: MIC

MIC (Streptococcus pneumoniae [1]; [26]) [µg/mL]	MIC (Streptococcus pneumoniae [2]; [26]) [µg/mL]	MIC (Streptococcus pyogenes [5]) [µg/mL]	MIC (Moraxella catarrhalis [7]) [µg/mL]	MIC (Moraxella catarrhalis [8]) [µg/mL]	MIC (Haemophilus influenzae [9]) [µg/mL]	MIC (Haemophilus influenzae [10]) [µg/mL]	MIC (Haemophilus influenzae [11]) [µg/mL]	MIC (Staphylococcus aureus [13]) [µg/mL]	MIC (Staphylococcus aureus [14]) [µg/mL]	MIC (Staphylococcus aureus [15]) [µg/mL]	MIC (Staphylococcus aureus [16]) [µg/mL]	MIC (Staphylococcus aureus [17]) [µg/mL]	MIC (Streptococcus pneumoniae [18]) [µg/mL]	MIC (Streptococcus pneumoniae [19]) [µg/mL]	MIC (Streptococcus pneumoniae [20]) [µg/mL]	MIC (Streptococcus pneumoniae [21]) [µg/mL]	MIC (Streptococcus pneumoniae [22]) [µg/mL]	MIC (Streptococcus pneumoniae [23]) [µg/mL]	MIC (Staphylococcus aureus [25]) [µg/mL]	Structure (SMILES)	other results
4 (≈ 4.05 µM)	0.015 (≈ 0.0152 µM)	> 128	1 (≈ 1.01 µM)	1 (≈ 1.01 µM)	32 (≈ 32.4 µM)	2 (≈ 2.02 µM)	8 (≈ 8.1 µM)	0.13 (≈ 0.132 µM)	0.25 (≈ 0.253 µM)	0.13 (≈ 0.132 µM)	> 128	0.13 (≈ 0.132 µM)	< 0.008	0.015 (≈ 0.0152 µM)	< 0.008	128 (≈ 130 µM)	128 (≈ 130 µM)	128 (≈ 130 µM)	0.25 (≈ 0.253 µM)	CCOC(=O)[C@H]1[C@H](C)O[C@@H](O[C@H]2[C@H](N(C)C)[C@@H](O)[C@H](O[C@H]3[C@@H](CC=O)C[C@@H](C)[C@@H](O)CN(C)CCC[C@H](CCCc4cnc5ccccc5c4)OC(=O)C[C@@H](OC(=O)CC)[C@@H]3OC)O[C@@H]2C)C[C@@]1(C)O	MIC (Streptococcus pneumoniae [3]; [26]): 0.015 µg/mL (≈ 0.0152 µM); MIC (Streptococcus pyogenes [4]; [27]): 0.015 µg/mL (≈ 0.0152 µM); MIC (Streptococcus pyogenes [6]; [27]): 0.13 µg/mL (≈ 0.132 µM); MIC (Haemophilus influenzae [12]; [28]): 8 µg/mL (≈ 8.1 µM); MIC (Streptococcus pneumoniae [24]; [26]): 4 µg/mL (≈ 4.05 µM)
–	–	> 128	1 (≈ 1.01 µM)	1 (≈ 1.01 µM)	32 (≈ 32.4 µM)	2 (≈ 2.03 µM)	8 (≈ 8.11 µM)	0.13 (≈ 0.132 µM)	0.25 (≈ 0.253 µM)	0.13 (≈ 0.132 µM)	> 128	0.13 (≈ 0.132 µM)	< 0.008	0.03 (≈ 0.0304 µM)	0.015 (≈ 0.0152 µM)	128 (≈ 130 µM)	128 (≈ 130 µM)	128 (≈ 130 µM)	0.25 (≈ 0.253 µM)	CCOC(=O)[C@H]1[C@H](C)O[C@@H](O[C@H]2[C@H](N(C)C)[C@@H](O)[C@H](O[C@H]3[C@@H](CC=O)C[C@@H](C)[C@@H](O)CN(C)CC(/C=C/Cc4cnc5ccccc5c4)CCOC(=O)C[C@@H](OC(=O)CC)[C@@H]3OC)O[C@@H]2C)C[C@@]1(C)O (stereo in doubt; form 1)	MIC (Streptococcus pneumoniae [1]): 1 µg/mL (≈ 1.01 µM); MIC (Streptococcus pneumoniae [2]): 0.015 µg/mL (≈ 0.0152 µM); MIC (Streptococcus pneumoniae [3]): 0.015 µg/mL (≈ 0.0152 µM); MIC (Streptococcus pyogenes [4]): 0.03 µg/mL (≈ 0.0304 µM); MIC (Streptococcus pyogenes [6]): 0.13 µg/mL (≈ 0.132 µM); MIC (Haemophilus influenzae [12]): 4 µg/mL (≈ 4.06 µM); MIC (Streptococcus pneumoniae [24]): 1 µg/mL (≈ 1.01 µM)
8 (≈ 8.11 µM)	0.03 (≈ 0.0304 µM)	> 128	1 (≈ 1.01 µM)	1 (≈ 1.01 µM)	32 (≈ 32.4 µM)	4 (≈ 4.06 µM)	8 (≈ 8.11 µM)	0.25 (≈ 0.253 µM)	0.5 (≈ 0.507 µM)	0.25 (≈ 0.253 µM)	> 128	0.25 (≈ 0.253 µM)	0.015 (≈ 0.0152 µM)	0.03 (≈ 0.0304 µM)	0.015 (≈ 0.0152 µM)	> 128	> 128	> 128	0.25 (≈ 0.253 µM)	CCOC(=O)[C@H]1[C@H](C)O[C@@H](O[C@H]2[C@H](N(C)C)[C@@H](O)[C@H](O[C@H]3[C@@H](CC=O)C[C@@H](C)[C@@H](O)CN(C)CCC[C@H](C/C=C/c4ccc5ncccc5c4)OC(=O)C[C@@H](OC(=O)CC)[C@@H]3OC)O[C@@H]2C)C[C@@]1(C)O	MIC (Streptococcus pneumoniae [3]; [26]): 0.03 µg/mL (≈ 0.0304 µM); MIC (Streptococcus pyogenes [4]; [27]): 0.06 µg/mL (≈ 0.0608 µM); MIC (Streptococcus pyogenes [6]; [27]): 0.25 µg/mL (≈ 0.253 µM); MIC (Haemophilus influenzae [12]; [28]): 8 µg/mL (≈ 8.11 µM); MIC (Streptococcus pneumoniae [24]; [26]): 8 µg/mL (≈ 8.11 µM)
8 (≈ 8.11 µM)	0.03 (≈ 0.0304 µM)	> 128	1 (≈ 1.01 µM)	2 (≈ 2.03 µM)	32 (≈ 32.4 µM)	2 (≈ 2.03 µM)	8 (≈ 8.11 µM)	0.25 (≈ 0.253 µM)	0.5 (≈ 0.507 µM)	0.25 (≈ 0.253 µM)	> 128	0.25 (≈ 0.253 µM)	0.015 (≈ 0.0152 µM)	0.015 (≈ 0.0152 µM)	0.015 (≈ 0.0152 µM)	128 (≈ 130 µM)	128 (≈ 130 µM)	128 (≈ 130 µM)	0.5 (≈ 0.507 µM)	CCOC(=O)[C@H]1[C@H](C)O[C@@H](O[C@H]2[C@H](N(C)C)[C@@H](O)[C@H](O[C@H]3[C@@H](CC=O)C[C@@H](C)[C@@H](O)CN(C)CC(/C=C/Cc4cccc5cccnc45)CCOC(=O)C[C@@H](OC(=O)CC)[C@@H]3OC)O[C@@H]2C)C[C@]1(C)O (stereo not given in full)	MIC (Streptococcus pneumoniae [3]; [26]): 0.03 µg/mL (≈ 0.0304 µM); MIC (Streptococcus pyogenes [4]; [27]): 0.06 µg/mL (≈ 0.0608 µM); MIC (Streptococcus pyogenes [6]; [27]): 0.25 µg/mL (≈ 0.253 µM); MIC (Haemophilus influenzae [12]; [28]): 8 µg/mL (≈ 8.11 µM); MIC (Streptococcus pneumoniae [24]; [26]): 8 µg/mL (≈ 8.11 µM)
